Experimental data of several laboratories.
Each line is one published result; the experiments were not run side by side.
Target: Adenosine receptor A1 (ADORA1, Homo sapiens, UniProt P30542)
One construct used (P30542 1-326): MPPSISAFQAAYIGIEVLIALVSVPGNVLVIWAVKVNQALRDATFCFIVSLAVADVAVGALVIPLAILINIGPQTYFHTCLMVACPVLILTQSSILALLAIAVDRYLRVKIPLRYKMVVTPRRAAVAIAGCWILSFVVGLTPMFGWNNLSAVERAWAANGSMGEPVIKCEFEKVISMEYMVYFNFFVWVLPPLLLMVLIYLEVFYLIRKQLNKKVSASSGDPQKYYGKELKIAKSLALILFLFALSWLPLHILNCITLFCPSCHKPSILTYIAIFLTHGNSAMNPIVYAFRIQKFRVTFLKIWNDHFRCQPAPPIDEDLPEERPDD

| Structure (SMILES) | assay | conditions | measurement | value |
| --- | --- | --- | --- | --- |
| CNC(=O)[C@@]12C[C@@H]1[C@@H](n1cnc3c(NCc4cn(-c5ccc(C(=O)NCCCF)cc5)nn4)nc(Cl)nc31)[C@H](O)[C@@H]2O | ligand displacement, radioligand | cell membranes | Ki | 1380 nM |
| CCCC[C@H](NC(=O)[C@H](C)c1c(C)[nH]c2ccc(O)cc12)c1ncc(-c2cc3ccccc3nc2OC)[nH]1 | cell-free assay | – | IC50 | 2730 nM |
| C=CN1CCCn2c1nc1c2c(=O)n(C)c(=O)n1C | ligand displacement, radioligand | cell membranes | Ki | > 10000 nM |
| COCCN(CCOC)C(=O)[C@@]12C[C@@H]1[C@@H](n1cnc3c(N)nc(Cl)nc31)[C@H](O)[C@@H]2O | ligand displacement, radioligand | – | Ki | 998 nM |
| CCCCCCN1CCCn2c1nc1c2c(=O)n(C)c(=O)n1C | ligand displacement, radioligand | cell membranes | Ki | 3800 nM |
| C#CCCCCC(=O)NCCNC(=O)COc1ccc(-c2nc3c([nH]2)c(=O)n(CCC)c(=O)n3CCC)cc1 | ligand displacement, radioligand | cell membranes | Ki | 107 nM |
| O[C@@H]1[C@H](O)CO[C@H]1n1cnc2c(NCc3cccc(I)c3)ncnc21 | ligand displacement, radioligand | cell membranes | Ki | 2080 nM |
| CNC(=O)[C@@]12C[C@@H]1[C@@H](n1cnc3c(NCc4cccc(C#CCCCc5cn(-c6ccc(F)c(N)c6)nn5)c4)nc(Cl)nc31)[C@H](O)[C@@H]2O | ligand displacement, radioligand | cell membranes | Ki | 640 nM |
| CNC(=O)[C@@]12C[C@@H]1[C@@H](n1cnc3c(NCCc4ccc(O)c(OC)c4)nc(C#Cc4ccc(Cl)s4)nc31)[C@H](O)[C@@H]2O | cell-free assay, radioligand | – | Ki | 43 nM |
| COc1cccc(Cn2c(=O)n(CC3CC3)c(=O)c3c2nc2cc(OC)ccn23)c1 | ligand displacement, radioligand | cell membranes | Ki | 209 nM |
| CCNC(=O)C1OC(n2cnc3c(N)nc(NN=CC4CCC=CO4)nc32)C(O)C1O (centres unmarked) | ligand displacement, radioligand | cell membranes | Ki | 76.4 nM |
| C#CCNc1nc(Cl)nc2c1ncn2[C@H]1[C@H](O)[C@H](O)[C@]2(C(=O)NC)C[C@H]12 | ligand displacement, radioligand | cell membranes | Ki | 400 nM |
| O[C@@H]1[C@H](O)CO[C@H]1n1cnc2c(NCc3cccc(Br)c3)ncnc21 | ligand displacement, radioligand | cell membranes | Ki | 3300 nM |
| OC[C@@]12C[C@@H]1[C@@H](n1cnc3c(NC(C4CCCC4)C4CCCC4)nc(Cl)nc31)[C@H](O)[C@@H]2O | ligand displacement, radioligand | – | Ki | 436 nM |
